Compound activity deposited in PubChem BioAssay by The Scripps Research Institute Molecular Screening Center.
TAAR1 antag: human TAAR1 antagonism | Q96RJ0 | CHO RD-HGA16 TAAR1, Fluo-8 calcium fluorescence, antagonist | inhibition, % at 3 µM | 1.5% of 360,000 active | AID 624466;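 active means inhibition above a per-plate cutoff, the mean inhibition of test compounds on that plate plus 3 SD, cut at about 49% in these data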;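 further: 0% = DMSO plus EC80 beta-PEA response and 100% = DMSO alone without agonist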
Target sequence (Q96RJ0 whole entry, looked up): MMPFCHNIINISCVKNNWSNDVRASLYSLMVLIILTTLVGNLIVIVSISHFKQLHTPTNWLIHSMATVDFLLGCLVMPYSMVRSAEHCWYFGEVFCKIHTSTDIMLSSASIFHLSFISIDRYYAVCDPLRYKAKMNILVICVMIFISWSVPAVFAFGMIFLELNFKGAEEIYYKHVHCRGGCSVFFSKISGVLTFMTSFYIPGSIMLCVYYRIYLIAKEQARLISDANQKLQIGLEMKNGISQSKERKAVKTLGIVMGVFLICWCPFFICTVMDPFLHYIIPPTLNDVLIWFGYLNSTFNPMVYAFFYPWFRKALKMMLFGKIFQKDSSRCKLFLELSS
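test system = CHO RD-HGA16 cells bearing hTAAR1 | replication = singlicate | controls = DMSO-only wells and EC80 β-PEA-stimulated wells | reagent = EC80 β-phenethylamine stimulus | read-out basis = percent inhibition of PEA-evoked calcium signal, max/basal emission ratio | schedule = seeding 17-24 h prior, 75-min 37 °C, 30-min RT dye loading | signal = kinetic Fluo-8 calcium fluorescence measurement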
TAAR1 agonist: human TAAR1 agonism. CHO RD-HGA16 TAAR1, Fluo-8 calcium fluorescence; vehicle wells 0%, saturating PEA agonist 100%. activation, % at 3 µM. 0.99% of 360,000 active. AID 624467;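 active means activation above the mean activation of all test compounds in the run plus 3 SD, cut at about 38% in these data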
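test system = CHO RD-HGA16 cells carrying human TAAR1 plus Gα16 | schedule = 17-24 h seeding, 75 min 37 °C dye, 30 min RT | compound dosing = 3 µM single concentration | control set = DMSO and PEA EC100 | replicates = n 1 | signal = Fluo-8 fluorescence, 5 s baseline then 140 s kinetic read | measure = percent activation vs PEA EC100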
OX1R antag-1: blocks the human orexin 1 receptor | 0.43% of 330,000 active | CHO/OX1R cells, Fluo-8 calcium fluorescence, orexin A | inhibition, % at 5 µM | O43613;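 active means inhibition above its plate's threshold, mean inhibition of all tested compounds on the plate plus 3 SD, cut at about 37% in these data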;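 further: 0% = orexin A challenge wells and 100% = SB-334867-A antagonist wells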
OX1R antag-2: antagonists of human orexin 1 receptor (OX1R); O43613; OX1R-expressing cells, FRET antagonist read-out; inhibition, % at 6.6 µM; 1.8% of 330,000 active; AID 485270; in the data active means inhibition mostly above about 38%, no sharp cut-off; inactive means mostly below about 40%;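 further: 0% = agonist challenge alone and 100% = reference antagonist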
GPR7 antag: blocks human GPR7 receptor signaling; P48145; inhibition, % at 4.4 µM; 1.1% of 290,000 active; GPR7-expressing cells, fluorescence antagonist assay; in the data active means inhibition above about 16%, passing the limit was not always enough;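 further: cells stimulated with the agonist NPW; 0% = agonist with vehicle and 100% = vehicle without agonist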
Target sequence (P48145 whole entry, looked up): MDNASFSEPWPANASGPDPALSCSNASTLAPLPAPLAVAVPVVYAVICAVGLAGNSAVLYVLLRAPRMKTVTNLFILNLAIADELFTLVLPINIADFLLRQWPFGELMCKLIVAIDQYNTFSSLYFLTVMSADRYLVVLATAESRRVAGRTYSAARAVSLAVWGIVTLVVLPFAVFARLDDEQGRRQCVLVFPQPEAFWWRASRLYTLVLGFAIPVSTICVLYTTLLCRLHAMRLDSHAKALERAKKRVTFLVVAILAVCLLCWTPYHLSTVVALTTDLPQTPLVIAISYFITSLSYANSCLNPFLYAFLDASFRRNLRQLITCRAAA
CHO parental Ca: counter-screen: ATP calcium response change in parental CHO cells; parental CHO-K1, ATP-induced calcium, Fluo-8 fluorescence; inhibition, % at 5.6 µM; 0.63% of 330,000 active; AID 463079;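 active means inhibition above that plate's mean sample inhibition plus 3 SD, cut at about 26% in these data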;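 further: 0% = ATP-challenged DMSO wells and 100% = DMSO wells without ATP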
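Test system: untransfected parental CHO cell line; also added: ATP stimulus; dosing: 5.6 µM, single dose; signal: calcium-sensitive Fluo-8 fluorescence; measure: percent inhibition of ATP-evoked calcium rise, normalized to controls; benchmarks: low control ATP plus DMSO, high control DMSO only; replication: one well per compound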
TAAR1 nonsel count: nonselective antagonist in TAAR1 antagonist counter-screen; shares compounds with TAAR1 antag; counterscreen cell line, calcium fluorescence, antagonist mode; inhibition, % at 3 µM; 77% of 2,400 active; in the data active means inhibition above about 22%;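 further: CHO-Ga16 host cells stimulated with ATP at an EC80 level; 0% = agonist EC80 plus vehicle and 100% = vehicle without agonist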
TAAR1 antag conf: confirmation of human TAAR1 antagonists. TAAR1-expressing cells, fluorescence antagonist read-out. 40% of 2,400 active. shares compounds with TAAR1 antag. inhibition, % at 3 µM. AID 651785; in the data active means inhibition above about 49%;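 further: CHO-Ga16 host cells challenged with agonist PEA near its EC80; 0% = agonist at EC80 plus vehicle and 100% = vehicle with no agonist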
Ga16 nonsel ag: nonselective Ga16 agonist in TAAR1 antagonist counter-screen | activation, % at 3 µM | shares compounds with TAAR1 antag | AID 651953 | Ga16-expressing cells, calcium fluorescence, agonist counterscreen | 18% of 2,400 active; in the data active means activation above about 12%;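 further: 0% = vehicle wells and 100% = saturating stimulus response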
TAAR1 ag count: counter-screen for human TAAR1 antagonists: TAAR1 agonists. shares compounds with TAAR1 antag. hTAAR1 cell line, fluorescence activation, agonist mode. activation, % at 3 µM. 2% of 2,400 active; in the data active means activation above about 37%;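 further: CHO cells stably expressing TAAR1 with calcium dye readout; 0% = DMSO vehicle and 100% = full agonist response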
* marks the source's active call; other numbers are inactive results; x = no result shown. In the library only some 4.5% were active in any assay of this set; here they are far more common.

SMILES | TAAR1 antag | TAAR1 agonist | OX1R antag-1 | OX1R antag-2 | GPR7 antag | CHO parental Ca | TAAR1 nonsel count | TAAR1 antag conf | Ga16 nonsel ag | TAAR1 ag count
CC(=O)Nc1ccc(CN2C(=O)C(CCc3ccccc3)ON=C2c2cnccn2)cc1 (stereo not drawn) | 76* | 20 | x | x | x | x | 29* | 54* | 11 | 10
O=C(Nc1ccc(-c2nc3ccccc3s2)cc1)C1=COCCO1 | -18 | 1 | 2 | 8 | 0 | 3 | x | x | x | x
COc1ccc(CCNc2oc(COc3ccccc3Cl)nc2C#N)cc1OC | 64* | 6 | -8 | 20 | -3 | 0 | 39* | 55* | 8 | 3
OC[C@@H]1CN(Cc2cccc(C(F)(F)F)c2)C[C@H](n2cnc3c(NCc4ccco4)ncnc32)O1 | 74* | 17 | x | x | x | x | 23* | 39 | 11 | 11
CCc1cccc2c(C(=O)COC(=O)c3nn(C)c(=O)c4ccccc34)c[nH]c12 | 58* | 26 | 9 | 60 | 0 | -2 | 37* | 49 | 14* | 11
CN1OC[C@@H]2CN[C@H](c3ccc(N4CCCCC4)cc3)C[C@@H]21 | -14 | 1 | x | x | x | x | x | x | x | x
O=C(Nc1ccc(N2CCN(C(=O)c3ccccc3)CC2)cc1)c1cc2ccccc2o1 | 77* | 15 | 15 | 24 | -12 | -2 | 44* | 62* | 10 | 14
CCc1ccc(-c2cc(C)no2)cc1S(=O)(=O)N1CC(=O)Nc2ccccc21 | 3 | 1 | 2 | 24 | 28 | 2 | x | x | x | x
CCN(Cc1ccncc1)C(=O)c1ccc(C)c(S(=O)(=O)N2CCCCC2)c1 | 0 | 13 | -20 | 15 | x | -13 | x | x | x | x
COc1ccc(CCNc2oc(COc3ccccc3F)nc2C#N)cc1OC | 59* | 16 | -10 | 26 | 9 | -5 | 37* | 49* | 12* | 10
COC(=O)C1=C(C)N(Cc2cccc(C(F)(F)F)c2)C(=NCc2ccc(OC)cc2)NC1c1ccc(F)cc1 (stereo not drawn) | 53* | 31 | x | x | x | x | 41* | 33 | 15* | 30
CCOC(=O)Cc1csc2nc(-c3ccccc3)cn12 | -21 | 3 | x | x | x | x | x | x | x | x
COc1cccc(C(=O)NCC(c2cccs2)N2CCOCC2)c1 (stereo not drawn) | 100* | -3 | -4 | 0 | x | -6 | 13 | -2 | 1 | 5
Cc1cc(Cl)c(OCCOCCN2CCCCC2)c(Br)c1 | 5 | 3 | -17 | 20 | -10 | -12 | x | x | x | x
O=C(N/N=C/c1sc(=O)n(Cc2ccc(Br)cc2)c1Cl)c1ccco1 | 81* | 27 | -6 | 16 | 10 | -7 | 39* | 77* | 17* | 27
CC(=O)Oc1ccc(C(=O)Nc2cc(NC(=O)c3ccc(OC(C)=O)cc3)cc(C(=O)NC(C)(C)C)c2)cc1 | 67* | 5 | 8 | 4 | -6 | 15 | 32* | 42 | 5 | 6
COc1cccc(CN(C)C(=O)C(CCSC)NS(=O)(=O)c2ccc3c(c2)OCCO3)c1OC (stereo not drawn) | 75* | 18 | -12 | 41 | x | -15 | 38* | 63* | 12* | 14
COC(=O)[C@]12CCCCC=C1N(CCC1=CCCCC1)C(=O)[C@H](CC(=O)N1CCN(C(=O)C3CC3)CC1)C2 | -4 | 4 | x | x | x | x | x | x | x | x
O=C1CCc2cc(Br)ccc2O1 | -6 | 3 | x | x | x | x | x | x | x | x
COCC(C)n1c(SCC(=O)N2CCCCC2)nc2ccccc2c1=O (stereo not drawn) | 1 | 7 | -31 | -8 | 13 | -27 | x | x | x | x
COc1ccccc1CNC(=O)c1cc(-c2cccnc2)nc2ccccc12 | 74* | 15 | -34 | 15 | -5 | -15 | 23* | 39 | 10 | 14
COc1ccc(N(CC(=O)NCCSc2ccccc2)S(=O)(=O)c2ccccc2)c(OC)c1 | 59* | 13 | 1 | 27 | x | -23 | 33* | 55* | 7 | 8
Cc1ccc(NC(=O)c2ccc([N+](=O)[O-])o2)cc1C | -2 | 4 | -4 | 37 | -17 | -7 | x | x | x | x
CC(C)(CO)NS(=O)(=O)c1ccc2c(c1)C(=O)c1cc(S(=O)(=O)NC(C)(C)CO)ccc1-2 | -3 | 5 | -14 | 37 | -10 | -2 | x | x | x | x
COc1ccccc1CC(=O)NCCCc1ccccc1 | 7 | -1 | -15 | -5 | -7 | -7 | x | x | x | x
Cc1cc2c(c(=O)o1)[C@@]1(C(=O)N(C)c3cccc(Br)c31)C1=C(CCCC1=O)O2 | -22 | 2 | x | x | x | x | x | x | x | x
CC(OC(=O)CNS(=O)(=O)c1ccc2ccccc2c1)C(=O)N(C)c1ccccc1 (stereo not drawn) | -18 | 0 | -12 | 49 | 0 | -1 | x | x | x | x
COc1cc(C(=O)OCc2csc(CC(=O)Nc3cc(C)ccc3C)n2)ccc1OC(F)F | 66* | 9 | x | x | x | x | 42* | 53* | 8 | 5
